Measured values reported in publication PMC5730044 (International journal of medical microbiology : IJMM, 2014).
≈ marks a conversion by molar mass, not a printed value.

Columns and labels:
S. pneumoniae D39 [1] = experiment: Minimal bactericidal concentration; format: cell-based; conditions: viability reduced by ≥99.9%
S. pneumoniae CJ9400 [2] = experiment: Minimal bactericidal concentration; format: cell-based; conditions: viability reduced by ≥99.9%
S. pneumoniae CF6937 [3] = experiment: Biofilm inhibition assay; format: cell-based; conditions: CF6937, TSB, 24 h
S. pneumoniae DSM14378 [4] = experiment: Broth microdilution assay; format: cell-based; conditions: Streptococcus pneumoniae, DSM14378, 18 h, read-out: 90% minimal inhibitory concentration
S. pneumoniae DSM14378 [5] = experiment: Minimal bactericidal concentration; format: cell-based; conditions: viability reduced by ≥99.9%
[6] = biological target: recombinant NanA of DSM20566 (Streptococcus pneumoniae, UniProt P62575); format: biochemical, S. pneumoniae; conditions: for mechanism of inhibition: rNanA, Lineweaver-Burk / SigmaPlot analysis
Chain of recombinant NanA of DSM20566 (P62575 116-1035 limits assumed): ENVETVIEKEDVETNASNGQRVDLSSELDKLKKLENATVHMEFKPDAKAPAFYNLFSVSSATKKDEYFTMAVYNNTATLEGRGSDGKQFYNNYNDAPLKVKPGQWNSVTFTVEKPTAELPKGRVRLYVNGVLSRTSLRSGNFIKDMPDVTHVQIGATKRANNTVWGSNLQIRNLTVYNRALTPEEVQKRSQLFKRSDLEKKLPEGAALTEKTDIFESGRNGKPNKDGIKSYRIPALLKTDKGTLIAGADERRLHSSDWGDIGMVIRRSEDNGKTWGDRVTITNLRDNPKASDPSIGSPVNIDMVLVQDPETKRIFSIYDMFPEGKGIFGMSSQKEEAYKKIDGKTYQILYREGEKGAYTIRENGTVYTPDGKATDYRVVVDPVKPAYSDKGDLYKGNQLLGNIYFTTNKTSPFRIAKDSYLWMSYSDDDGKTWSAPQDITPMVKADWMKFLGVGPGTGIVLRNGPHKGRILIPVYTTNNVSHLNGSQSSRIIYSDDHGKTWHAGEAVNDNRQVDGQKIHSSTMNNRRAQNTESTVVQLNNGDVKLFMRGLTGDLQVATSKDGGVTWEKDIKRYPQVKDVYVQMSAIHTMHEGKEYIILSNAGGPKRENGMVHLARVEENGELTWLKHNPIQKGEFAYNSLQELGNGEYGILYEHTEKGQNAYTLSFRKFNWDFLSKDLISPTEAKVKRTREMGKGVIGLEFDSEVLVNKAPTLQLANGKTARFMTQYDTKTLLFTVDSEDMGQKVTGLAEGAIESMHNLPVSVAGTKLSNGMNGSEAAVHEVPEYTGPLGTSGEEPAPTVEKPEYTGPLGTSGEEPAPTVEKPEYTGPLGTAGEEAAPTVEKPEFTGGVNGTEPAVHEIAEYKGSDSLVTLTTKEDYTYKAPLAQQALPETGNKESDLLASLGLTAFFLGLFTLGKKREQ

S. pneumoniae [7] = experiment: Biofilm inhibition assay; format: cell-based; conditions: range among all tested strains
A549 cells = experiment: Cytotoxicity on confluent A549 cell monolayers; format: cell-based, human; conditions: 12.50 μM, A549, 72 h
Procedure, shortened: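 Three-day-old confluent A549 monolayers were exposed to two-fold serial compound dilutions in duplicate for 72 h at 37°C, 5% CO₂. Cells were washed, fixed and crystal violet-stained, and dye was eluted in citrate/HCl/ethanol buffer for OD550. Viability is relative to six untreated controls. CC50 comes from mean dose-response curves of at least three assays. Morphology at 12.5 µM was checked by phase-contrast microscopy.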

S. pneumoniae DSM20566 [8] = experiment: Minimal bactericidal concentration; format: cell-based; conditions: viability reduced by ≥99.9%
S. pneumoniae CF8919 [9] = experiment: Broth microdilution assay; format: cell-based; conditions: Streptococcus pneumoniae, CF8919, 18 h, read-out: 90% minimal inhibitory concentration
S. pneumoniae [10] = experiment: Bactericidal activity, studied pneumococci; format: cell-based
S. pneumoniae D39 [11] = experiment: Broth microdilution assay; format: cell-based; conditions: Streptococcus pneumoniae, D39, 18 h, read-out: 90% minimal inhibitory concentration
S. pneumoniae D39 [12] = experiment: Biofilm inhibition assay; format: cell-based; conditions: D39, TSB, 24 h
S. pneumoniae BC57 [13] = experiment: Broth microdilution assay; format: cell-based; conditions: Streptococcus pneumoniae, BC57, 18 h, read-out: 90% minimal inhibitory concentration
S. pneumoniae BC7326 [14] = experiment: Broth microdilution assay; format: cell-based; conditions: Streptococcus pneumoniae, BC7326, 18 h, read-out: 90% minimal inhibitory concentration
S. pneumoniae DSM20566 [15] = experiment: Broth microdilution assay; format: cell-based; conditions: Streptococcus pneumoniae, DSM20566, 18 h, read-out: 90% minimal inhibitory concentration
S. pneumoniae DSM20566 [16] = experiment: Biofilm inhibition assay; format: cell-based; conditions: DSM20566, TSB, 24 h
[17] = system: S. pneumoniae PN8828 adherence to A549 cells; experiment: Adherence inhibition assay on A549 cells; format: cell-based; conditions: Streptococcus pneumoniae, A549, 1.5 h, read-out: concentration giving 50% reduction in adherence levels (AIC50)
S. pneumoniae PN8828 [18] = experiment: Biofilm inhibition assay; format: cell-based; conditions: PN8828, TSB, 24 h
S. pneumoniae PN8828 [19] = experiment: Broth microdilution assay; format: cell-based; conditions: Streptococcus pneumoniae, PN8828, 18 h, read-out: 90% minimal inhibitory concentration
S. pneumoniae BC7326 [20] = experiment: Minimal bactericidal concentration; format: cell-based; conditions: viability reduced by ≥99.9%
[21] = system: S. pneumoniae DSM20566 adherence to A549 cells; experiment: Adherence inhibition assay on A549 cells; format: cell-based; conditions: Streptococcus pneumoniae, DSM20566, A549, 1.5 h, read-out: concentration giving 50% reduction in adherence levels (AIC50)
S. pneumoniae [22] = experiment: Broth microdilution assay; format: cell-based; conditions: Streptococcus pneumoniae, read-out: MIC90 values
Procedure, shortened: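 Pneumococci were pre-grown in BHI with gentle shaking at 37°C for 4–5 h (mid-exponential), adjusted to McFarland 0.5 (1.5 × 10^8 cfu/mL) and diluted 50× in BHI. 50 µL bacteria plus 100 µL of two-fold compound dilutions (top 50 or 200 µM) in BHI were run in duplicate, overnight at 37°C, 5% CO₂. OD620 at 18 h minus 0 h was taken relative to no-compound growth control; MIC90 is 90% turbidity reduction.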

S. pneumoniae CJ9400 [23] = experiment: Broth microdilution assay; format: cell-based; conditions: Streptococcus pneumoniae, CJ9400, 18 h, read-out: 90% minimal inhibitory concentration
S. pneumoniae CF6937 [24] = experiment: Minimal bactericidal concentration; format: cell-based; conditions: viability reduced by ≥99.9%
S. pneumoniae CF8919 [25] = experiment: Biofilm inhibition assay; format: cell-based; conditions: CF8919, TSB, 24 h
[26] = system: pneumococcal NA of strain DSM20566; experiment: Lectin-based hemagglutination; format: cell-based, S. pneumoniae; conditions: minimal NA inhibitory concentration
S. pneumoniae DSM14378 [27] = experiment: Biofilm inhibition assay; format: cell-based; conditions: DSM14378, TSB, 24 h
human erythrocytes = experiment: Erythrocyte hemolysis assay; format: cell-based; conditions: observed in HA assay with D39 protein
[28] = Erythrocyte hemolysis assay; format: cell-based, human; conditions: human, erythrocytes
[29] = system: pneumococcal NA of strain CJ9400; experiment: Lectin-based hemagglutination; format: cell-based, S. pneumoniae; conditions: minimal NA inhibitory concentration
[30] = system: pneumococcal adherence to pulmonary epithelial A549 cells
S. pneumoniae CJ9400 [31] = experiment: Biofilm inhibition assay; format: cell-based; conditions: CJ9400, TSB, 24 h
[32] = system: pneumococcal NA of strain D39; experiment: Lectin-based hemagglutination; format: cell-based, S. pneumoniae
S. pneumoniae BC57 [33] = experiment: Biofilm inhibition assay; format: cell-based; conditions: BC57, TSB, 24 h
S. pneumoniae BC7326 [34] = experiment: Biofilm inhibition assay; format: cell-based; conditions: BC7326, TSB, 24 h
S. pneumoniae CF6937 [35] = experiment: Broth microdilution assay; format: cell-based; conditions: Streptococcus pneumoniae, CF6937, 18 h, read-out: 90% minimal inhibitory concentration
viral NAs = conditions: ref Collins et al., 2008; cited from earlier work
pneumococcal NA = pneumococcal NA (Streptococcus pneumoniae, UniProt P62575); conditions: ref Gut et al., 2011; cited from earlier work
Chain of pneumococcal NA (P62575 54-1006): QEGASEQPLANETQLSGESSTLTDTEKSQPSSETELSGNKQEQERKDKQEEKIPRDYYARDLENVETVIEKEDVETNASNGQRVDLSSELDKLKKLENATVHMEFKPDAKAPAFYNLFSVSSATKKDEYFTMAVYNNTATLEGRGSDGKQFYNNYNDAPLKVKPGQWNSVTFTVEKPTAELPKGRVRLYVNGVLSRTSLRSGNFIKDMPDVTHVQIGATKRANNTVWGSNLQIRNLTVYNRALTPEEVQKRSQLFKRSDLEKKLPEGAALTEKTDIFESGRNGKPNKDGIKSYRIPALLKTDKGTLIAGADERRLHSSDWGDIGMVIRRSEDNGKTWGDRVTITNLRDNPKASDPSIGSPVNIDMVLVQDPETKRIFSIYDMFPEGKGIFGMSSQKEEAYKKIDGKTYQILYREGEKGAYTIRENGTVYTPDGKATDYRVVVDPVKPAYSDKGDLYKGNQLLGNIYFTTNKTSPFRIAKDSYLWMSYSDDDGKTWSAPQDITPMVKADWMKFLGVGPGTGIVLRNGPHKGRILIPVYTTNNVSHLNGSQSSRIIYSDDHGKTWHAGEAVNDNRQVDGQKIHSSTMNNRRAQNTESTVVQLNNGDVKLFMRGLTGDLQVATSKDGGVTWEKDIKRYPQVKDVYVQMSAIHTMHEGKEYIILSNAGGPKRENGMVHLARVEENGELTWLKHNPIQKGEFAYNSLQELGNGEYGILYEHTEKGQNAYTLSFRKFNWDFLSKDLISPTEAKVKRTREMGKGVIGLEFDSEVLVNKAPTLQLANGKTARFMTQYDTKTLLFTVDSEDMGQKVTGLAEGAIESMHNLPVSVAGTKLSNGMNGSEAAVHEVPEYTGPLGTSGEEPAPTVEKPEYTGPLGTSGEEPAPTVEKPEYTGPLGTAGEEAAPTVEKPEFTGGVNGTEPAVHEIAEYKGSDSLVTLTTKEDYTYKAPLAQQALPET

| Compound | Bactericidal concentration (S. pneumoniae D39 [1]) [µM] | Bactericidal concentration (S. pneumoniae CJ9400 [2]) [µM] | 90% minimal biofilm inhibitory concentration (S. pneumoniae CF6937 [3]) [µM] | Bactericidal concentration (S. pneumoniae DSM14378 [5]) [µM] | mechanism of inhibition [6] | Bactericidal concentration (S. pneumoniae DSM20566 [8]) [µM] | 90% minimal biofilm inhibitory concentration (S. pneumoniae D39 [12]) [µM] | 90% minimal biofilm inhibitory concentration (S. pneumoniae DSM20566 [16]) [µM] | 90% minimal biofilm inhibitory concentration (S. pneumoniae PN8828 [18]) [µM] | Bactericidal concentration (S. pneumoniae BC7326 [20]) [µM] | Bactericidal concentration (S. pneumoniae CF6937 [24]) [µM] | 90% minimal biofilm inhibitory concentration (S. pneumoniae CF8919 [25]) [µM] | Inhibitory concentration (HA assay) [26] [µM] | 90% minimal biofilm inhibitory concentration (S. pneumoniae DSM14378 [27]) [µM] | Inhibitory concentration (HA assay) [29] [µM] | 90% minimal biofilm inhibitory concentration (S. pneumoniae CJ9400 [31]) [µM] | 90% minimal biofilm inhibitory concentration (S. pneumoniae BC57 [33]) [µM] | 90% minimal biofilm inhibitory concentration (S. pneumoniae BC7326 [34]) [µM] | other results |
| --- | --- | --- | --- | --- | --- | --- | --- | --- | --- | --- | --- | --- | --- | --- | --- | --- | --- | --- | --- |
| COc1cc2oc(-c3ccc(O)cc3O)c(CC=C(C)C)c(=O)c2c(O)c1/C=C/C(C)C [artocarpin] | 2.50 ± 0.77 | 2.74 ± 0.68 | 2.73 ± 0.27 | 4.69 ± 1.98 | mixed-type inhibition | 3.13 ± 0.00 | 2.22 ± 0.76 | 2.88 ± 0.07 | 1.40 ± 0.07 | 3.32 ± 1.94 | 3.44 ± 1.53 | 1.15 ± 0.34 | 7.7 ± 4.0 | 2.37 ± 0.67 | 2.6 ± 1.1 | 2.97 ± 0.13 | 2.35 ± 0.68 | 2.02 ± 0.62 | MIC (S. pneumoniae DSM14378 [4]): 5.75 ± 0.13 µM (≈ 2.51 µg/mL); mean MBIC90 values (S. pneumoniae [7]): 1.15 to 2.97 µM; cytotoxic effect (in words) (A549 cells): no cytotoxic effect; MIC (S. pneumoniae CF8919 [9]): 1.45 ± 0.01 µM (≈ 0.633 µg/mL); factor of reduction of viability of pneumococci (S. pneumoniae [10]; within 18 h): > 1000; MIC (S. pneumoniae D39 [11]): 1.29 ± 0.31 µM (≈ 0.563 µg/mL); MIC (S. pneumoniae BC57 [13]): 1.45 ± 0.04 µM (≈ 0.633 µg/mL); MIC (S. pneumoniae BC7326 [14]): 1.12 ± 0.37 µM (≈ 0.489 µg/mL); MIC (S. pneumoniae DSM20566 [15]): 5.58 ± 0.97 µM (≈ 2.44 µg/mL); IC50 [17]: 4100 nM; MIC (S. pneumoniae PN8828 [19]): 0.99 ± 0.48 µM (≈ 0.432 µg/mL); IC50 [21]: 7500 nM; MIC90 (S. pneumoniae [22]): 0.99 to 5.75 µM (≈ 0.432 to 2.51 µg/mL); MIC (S. pneumoniae CJ9400 [23]): 3.45 ± 2.05 µM (≈ 1.51 µg/mL); concentration at which erythrocytes were lysed (human erythrocytes): b The erythrocytes were lysed in the presence of artocarpin at concentrations higher than 10 µM.; hemolysis at 3 h, 31.6 µM [28]: 20%; effect on A549 cell viability under adherence assay conditions (in words) [30]: did not affect cell viability; activity in HA assay (in words) ([32]; reference strain D39): no activity; MIC (S. pneumoniae CF6937 [35]): 3.39 ± 2.1 µM (≈ 1.48 µg/mL) |
| CCC(CC)O[C@@H]1C=C(C(=O)O)C[C@H](N)[C@H]1NC(C)=O [oseltamivir, Oseltamivir carboxylate] | > 50 | > 50 | > 50 | > 50 | competitively inhibited | > 50 | > 50 | > 50 | > 50 | > 50 | > 50 | > 50 | 2.1 ± 1.3 | > 50 | 0.3 ± 0.0 | > 50 | > 50 | > 50 | factor by which inhibitory activity on bacterial NAs is lower than on viral NAs ([6]; compared to viral NAs Ki of 0.32 nM): 1000; Ki ([6]; rNanA of DSM20566, MUNANA substrate): 230 nM; concentration up to which no inhibitory or bactericidal activity was exhibited (S. pneumoniae [10]; maximum tested concentration): > 50 µM; Ki (viral NAs): 0.32 nM; effect on adhesion of pneumococci to A549 cells (in words) ([30]; DSM20566 and PN8828): did not reduce pneumococcal adherence; inhibitory potency to pneumococcal NA (in words) (pneumococcal NA): medium; Inhibitory concentration (HA assay) ([32]; minimal NA inhibitory concentration, strain D39): 10.0 ± 0.0 µM |
